Source: PubChem (several laboratories)
In the library only some 1.8% were active in any assay of this set; here they are far more common.
STAT1 blocker – STAT1 signaling inhibitors, primary screen, cell-based, HTS, luciferase reporter | NIH 3T3 STAT1-luciferase reporter, IFN-gamma, luminescence | inhibition, % at 5.5 µM | 200,000 compounds, 0.35% hits | AID 920, 2007;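 active means inhibition above a set limit, the mean inhibition across all tested compounds plus 3 SD, cut at about 34% in these data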
STAT3 activator – IL-6 driven STAT3 reporter potentiators, primary screen, U3A cells, luciferase, luminescence, MLSCN library; activation (% of control), % at 5.6 µM; 190,000 compounds, 0.91% hits; IL-6 STAT3-luciferase reporter; 100% = signal with IL-6 EC80 alone;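 active means activation above the screen-wide mean of compound activation plus 3 SD, cut at about 130% in these data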
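system = STAT3-luciferase reporter U3A cells | reagent = IL-6 stimulus at 33 ng/mL final | timing = 1 h compound pre-exposure, 6 h IL-6 stimulation, 37 °C | measured by = luminescence | evaluation = % activation versus median of IL-6-stimulated wells | control set = IL-6-only wells as 100% reference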
C8 TRAIL sens – viability loss with TRAIL in NB7+C8 cells, primary screen, TRAIL sensitizer project, cell-based, ATPlite luminescence; inhibition (viability loss, TRAIL sensitization), % at 10 µM; 360,000 compounds, 1% hits; AID 624354, 2012;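 active means compounds causing at least 50% loss of cell viability in the single-dose screen, relative to plate controls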
STAT3 inh – IL-6 driven STAT3 reporter inhibitors, primary screen, U3A cells, luciferase, luminescence, MLSCN library; IL-6 STAT3-luciferase reporter; host cell line lacks STAT1; inhibition, % at 5.5 µM; 190,000 compounds, 0.89% hits;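 active means inhibition above the mean inhibition across all screened compounds plus 3 SD, cut at about 44% in these data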
PPC-1+TRAIL kill – compounds killing PPC-1 cancer cells with TRAIL present, primary screen, TRAIL potentiator project, ATPLite luminescence, uHTS; cell killing (% activity), % at 4 µM or 5 µM; 220,000 compounds, 0.41% hits; AID 1443, 2008; PPC-1 cells + TRAIL, ATPLite viability luminescence;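 active means cell killing above 50% in the first pass at 4 µM, then a duplicate retest at 5 µM averaging 50% or more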
A number is an active result.

COC(=O)c1ccc2c(c1)C(C)(C)C(/C=C/c1ccc(OC)c(OC)c1OC)=[N+]2C was read as STAT1 blocker inactive, STAT3 activator inactive, C8 TRAIL sens 67, STAT3 inh inactive and PPC-1+TRAIL kill inactive.
`COc1cc(OC)c(NC2=CC(=O)C(=O)c3ccccc32)cc1Cl` gave C8 TRAIL sens 96.
For COc1cc(NC(=O)CCn2c(=S)[nH]c3ccccc3c2=O)cc(OC)c1OC the results were C8 TRAIL sens inactive.
For O=C(Nc1ccccn1)C1COc2ccccc2O1 (stereo not given) the results were STAT1 blocker inactive, STAT3 activator inactive, C8 TRAIL sens inactive, STAT3 inh inactive and PPC-1+TRAIL kill inactive.
`CCc1cc(=O)[nH]c(-n2[nH]c(-c3ccccc3)cc2=O)n1` gave STAT1 blocker inactive, STAT3 activator inactive, C8 TRAIL sens inactive, STAT3 inh inactive and PPC-1+TRAIL kill inactive.
Screening Cc1cc(N2CCN(C(C(=O)NC3CCCC3)c3ccc(-c4ccccc4)cc3)CC2)c2ccccc2n1 (stereo not given) returned C8 TRAIL sens inactive.
Nc1nonc1C(=O)NCCNC(=O)c1ccc(Cl)cc1 was read as C8 TRAIL sens inactive.
For Cc1cc(/C=C(\C#N)c2nc3ccccc3[nH]2)c(C)n1C the results were STAT1 blocker inactive, STAT3 activator inactive, C8 TRAIL sens 77.9, STAT3 inh inactive and PPC-1+TRAIL kill inactive.
CC1(C(=O)O)CCCN(C(=O)c2ccc3c(c2)C(C)(C)CCC3(C)C)C1 (stereo not given) was read as C8 TRAIL sens inactive.
CCC(=O)N1CCC1(C)C(=O)Nc1ccc(OC)c(OC)c1 (stereo not given) was read as C8 TRAIL sens inactive.
Screening CCOc1ccc(NC(=O)C2CCCN2S(=O)(=O)c2ccc3c(c2)C(C)(C)C(=O)N3C)cc1 (stereo not given) returned C8 TRAIL sens inactive.
O=c1[nH]c(=S)[nH]c2c1C(C1CCCCC1)OC(C1CCCCC1)C2 (stereo not given) was read as C8 TRAIL sens inactive.
`COc1ccc(NC(=O)c2cc3ccc(O)cc3o/c2=N\O)cc1` gave C8 TRAIL sens 73.5.
Screening Cc1ccnc(NC(=O)c2cc3ccccc3o2)c1 returned C8 TRAIL sens 86.
CCOc1ccc(-c2cc(C(=O)N3CCCC3)c3ccccc3n2)cc1 was read as C8 TRAIL sens 64.
For O=C1/C(=C\c2ccc(Cl)c(Cl)c2)CN(C(=O)CCN2CCOCC2)C/C1=C/c1ccc(Cl)c(Cl)c1 the results were C8 TRAIL sens 93.
`O=C(N/N=C/c1ccc[nH]1)c1ccc(COc2cccc3cccnc23)cc1` gave STAT1 blocker inactive, STAT3 activator inactive, C8 TRAIL sens 63.3, STAT3 inh 70.2 and PPC-1+TRAIL kill inactive.
For CCCCCCc1cc2cc(S(=O)(=O)c3ccc(F)c(Cl)c3)c(=O)oc2cc1O the results were STAT1 blocker inactive, STAT3 activator inactive, C8 TRAIL sens 52.3, STAT3 inh inactive and PPC-1+TRAIL kill inactive.
For CC(C)(C)c1ccc(C(=O)Nc2nnc(SCC(=O)NCC3CCCO3)s2)cc1 (stereo not given) the results were C8 TRAIL sens 94.
Screening C#CCN(C[C@@H]1[C@@H](OC(=O)NCc2ccccc2F)[C@@H](OC(=O)NCc2ccccc2F)Cn2c(=O)ccc(=O)n21)S(=O)(=O)c1ccc(C)cc1 returned C8 TRAIL sens 81.
For Cc1ccc(Cl)cc1-c1cc(C(=O)NCC2CCCCC2)[nH]n1 the results were C8 TRAIL sens inactive.
`CC(=O)N1CCc2cc(Br)cc(S(=O)(=O)N3CCC(C(=O)O)CC3)c21` gave C8 TRAIL sens inactive.
Screening CN(Cc1ccccc1)Cc1ccccc1C(O)c1ccccc1 (stereo not given) returned C8 TRAIL sens inactive.
`CCc1nc2c(OCc3cc(Cl)cc(Cl)c3)cccn2c1N(C)C(=O)Nc1ccccc1OC` gave C8 TRAIL sens inactive.
Cc1ccc(C(=O)Nc2nc3ccccc3[nH]2)cc1 was read as C8 TRAIL sens 93.
Cc1ccc(NC(=O)CSc2ccccc2)cc1S(=O)(=O)N1CCCCC1 was read as C8 TRAIL sens inactive.
`O=C1CN(c2nc(-c3ccccc3)c3cc(Cl)ccc3n2)c2ccccc2N1` gave STAT1 blocker inactive, STAT3 activator inactive, C8 TRAIL sens inactive, STAT3 inh inactive and PPC-1+TRAIL kill inactive.
Cc1ccnc(NC(=O)/C=C/c2cccs2)c1 was read as STAT1 blocker inactive, STAT3 activator inactive, C8 TRAIL sens 79, STAT3 inh inactive and PPC-1+TRAIL kill 68.
NS(=O)(=O)c1ccc(NC(=S)NCc2ccc3c(c2)OCO3)cc1 was read as STAT1 blocker inactive, STAT3 activator inactive, C8 TRAIL sens inactive, STAT3 inh inactive and PPC-1+TRAIL kill inactive.
Screening COc1ccc(C(=O)NCC(=O)OCC(=O)c2ccc3c(c2)NC(=O)CO3)cc1OC returned STAT1 blocker inactive, STAT3 activator inactive, C8 TRAIL sens inactive, STAT3 inh inactive and PPC-1+TRAIL kill inactive.
Screening O=C(Nc1ccccn1)c1ccc(C(=O)Nc2ccccn2)cc1 returned C8 TRAIL sens inactive.
`CN1CCN(CC(=O)Nc2nc3c(s2)CCCC3)CC1` gave C8 TRAIL sens inactive and PPC-1+TRAIL kill inactive.
Screening COc1cccc(NC(=O)c2nc(S(C)(=O)=O)ncc2Cl)c1 returned C8 TRAIL sens 66.
`CCCc1ccc(-c2cc(C(=O)NC3=NCCS3)c3ccccc3n2)cc1` gave STAT1 blocker inactive, STAT3 activator inactive, C8 TRAIL sens 72, STAT3 inh inactive and PPC-1+TRAIL kill 54.
For CCOC(=O)N1CCN(C2=C(NS(=O)(=O)c3ccc(C)cc3)C(=O)c3ccccc3C2=O)CC1 the results were C8 TRAIL sens 53.
`Cc1cc(Br)c(OCc2ccc(C(=O)N/N=C/c3ccc[nH]3)cc2)c(Br)c1` gave C8 TRAIL sens 67.8.
`COC(=O)c1cccc(NC(=O)c2cc3ccccc3o2)c1` gave C8 TRAIL sens 50.
`CC1C(=O)N(Cc2cn(Cc3ccco3)nn2)CCS(=O)(=O)N1Cc1ccc(-c2ccc(Cl)c(Cl)c2)cc1` (stereo not given) gave C8 TRAIL sens inactive.
Screening Cc1ccc(Sc2c(O)c3ccccc3n(C)c2=O)cc1 returned STAT1 blocker inactive, STAT3 activator inactive, C8 TRAIL sens inactive, STAT3 inh inactive and PPC-1+TRAIL kill inactive.
`COc1ccc(-c2cc(=O)c3ccccc3s2)cc1` gave STAT1 blocker inactive, STAT3 activator inactive, C8 TRAIL sens 53.7, STAT3 inh inactive and PPC-1+TRAIL kill inactive.
For COC(=O)c1ccc(/C=C/c2nc3ccccc3c(=O)[nH]2)cc1 the results were C8 TRAIL sens 53.
C=CCN1C(=O)C(CC(=O)O)S/C1=N/N=C/c1ccc(N(CC)CC)cc1 (stereo not given) was read as C8 TRAIL sens inactive.
`CC(/C=N/NC(=O)c1nn(C)c(C)c1Br)=C\c1ccccc1` gave STAT1 blocker inactive, STAT3 activator inactive, C8 TRAIL sens 57, STAT3 inh inactive and PPC-1+TRAIL kill 54.
For O=c1cc(-c2ccc(O)c(O)c2)oc2ccc3ccccc3c12 the results were C8 TRAIL sens 74.
Nc1ccc(C(=O)OCc2nc3c(ccc4ccccc43)[nH]2)cc1 was read as STAT1 blocker inactive, STAT3 activator 136, C8 TRAIL sens inactive, STAT3 inh inactive and PPC-1+TRAIL kill inactive.
CCOC(=O)c1sc2nc3c(SCC(=O)O)cc(C(=O)c4cc(F)ccc4O)cn3c(=O)c2c1C was read as STAT1 blocker inactive, STAT3 activator inactive, C8 TRAIL sens inactive, STAT3 inh inactive and PPC-1+TRAIL kill inactive.
